Source: ChEMBL document CHEMBL2016521, “Preparation, gram-negative antibacterial activity, and hydrolytic stability of novel siderophore-conjugated monocarbam diols” (ACS Med Chem Lett, 2011)

Key:
[1] = tested on: Klebsiella pneumoniae; assay: Antimicrobial activity against carbapenemase-producing Klebsiella pneumoniae; format: functional
[2] = tested on: Pseudomonas aeruginosa; assay: Antibacterial activity against metallo-beta-lactamase producing Pseudomonas aeruginosa; format: functional
[3] = tested on: Pseudomonas aeruginosa; assay: Antibacterial activity against Pseudomonas aeruginosa clinical isolate; format: functional
[4] = tested on: Escherichia coli; assay: Antimicrobial activity against Escherichia coli clinical isolate; format: functional
[5] = Chemical stability of the compound in phosphate buffer at pH 8 assessed as drug degradation at 1 uM after 100 hrs by HPLC analysis; format: physicochemical; conditions: read-out: Drug degradation
Summary of the method: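 Hydrolytic β-lactam ring-opening was followed in aqueous buffer at pH 8.0 and 37 °C over a 100 h incubation. The read-out was percent degradation.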

[6] = Chemical stability of the compound in phosphate buffer at pH 6 at 1 uM after 24 hrs by HPLC analysis; format: physicochemical; conditions: pH 6, 24 h
Summary of the method: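 Hydrolytic stability of the β-lactam ring was measured in aqueous buffer at pH 6.0 and 37 °C.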

[7] = tested on: Pseudomonas aeruginosa; assay: Antibacterial activity against Pseudomonas aeruginosa; format: functional
[8] = tested on: Stenotrophomonas maltophilia; assay: Antimicrobial activity against Stenotrophomonas maltophilia; format: functional
[9] = tested on: Pseudomonas aeruginosa; assay: Antibacterial activity against Pseudomonas aeruginosa isolate 1091-05; format: functional
[10] = tested on: Acinetobacter sp.; assay: Antimicrobial activity against Acinetobacter sp.; format: functional
[11] = tested on: Klebsiella pneumoniae; assay: Antimicrobial activity against extended spectrum beta-lactamase-producing Klebsiella pneumoniae; format: functional
[12] = tested on: Pseudomonas aeruginosa; assay: Antibacterial activity against imipenem-sensitive Pseudomonas aeruginosa isolate 1091-05 infected in ip dosed SF-1 mouse assessed as survival of animal administered 0.5 and 4 hrs post infected measured on day 4; format: functional; conditions: isolate 1091-05, ip, read-out: PD50
[13] = tested on: Klebsiella aerogenes; assay: Antimicrobial activity against Enterobacter aerogenes; format: functional
[14] = tested on: Klebsiella pneumoniae; assay: Antibacterial activity against Klebsiella pneumoniae 1000-02; format: functional
[15] = tested on: Serratia marcescens; assay: Antimicrobial activity against Serratia marcescens; format: functional
[16] = tested on: Klebsiella pneumoniae; assay: Antimicrobial activity against Klebsiella pneumoniae clinical isolate; format: functional
[17] = tested on: Pseudomonas aeruginosa; assay: Antibacterial activity against Pseudomonas aeruginosa cystic fibrosis isolate; format: functional
[18] = tested on: Citrobacter freundii; assay: Antimicrobial activity against Citrobacter freundii; format: functional
[19] = tested on: Pseudomonas aeruginosa; assay: Antibacterial activity against low inoculum imipenem-sensitive Pseudomonas aeruginosa isolate 1091-05 infected in sc dosed neutropenic-C3H/HeN mouse assessed as mouse survival administered 4 hrs post infection followed by BID dosing for two days measured on day 10; format: functional; conditions: isolate 1091-05, sc, read-out: PD50
[20] = tested on: Pseudomonas aeruginosa; assay: Antibacterial activity against imipenem-sensitive Pseudomonas aeruginosa isolate 1091-05 infected in sc dosed neutropenic-C3H/HeN mouse assessed as mouse survival administered 4 hrs post infection followed by BID dosing for two days measured on day 10; format: functional; conditions: isolate 1091-05, sc, read-out: PD50
[21] = tested on: Acinetobacter baumannii; assay: Antibacterial activity against Acinetobacter baumannii AB-3167; format: functional
[22] = tested on: Escherichia coli; assay: Antimicrobial activity against CTX-M-positive extended spectrum beta-lactamase-producing Escherichia coli; format: functional
[23] = Fraction unbound in mouse plasma at 1 uM by LC-MS/MS analysis; format: ADME, cell-free
[24] = tested on: Escherichia coli; assay: Antimicrobial activity against extended spectrum beta-lactamase-producing Escherichia coli; format: functional

`CC(C)(O/N=C(\C(=O)N[C@H]1CN(C(=O)[N-]S(=O)(=O)n2nc(-c3cc(=O)c(O)c[nH]3)n(C[C@@H](O)CO)c2=O)C1=O)c1csc(N)n1)C(=O)[O-].[Na+].[Na+]` showed an MIC50 [1] of 0.5 µg/mL, an MIC90 [1] of 8 µg/mL and an MIC50 [2] of 0.125 µg/mL. For the same compound, the MIC90 [2] was 0.5 µg/mL, the MIC50 [3] was 0.125 µg/mL and the MIC90 [3] was 0.5 µg/mL. The MIC50 [4] was 0.25 µg/mL, the MIC90 [4] was 2 µg/mL and the degraded at 100 h, 1 µM [5] was 50%. For the same compound, the Stability [6] was “Stable”, the MIC90 [7] was 0.5 µg/mL and the MIC50 [8] was 1 µg/mL. For the same compound, the MIC90 [8] was 2 µg/mL, the MIC [9] was 0.125 µg/mL and the MIC50 [10] was 16 µg/mL. The MIC90 [10] was > 64 µg/mL, the MIC50 [11] was 0.5 µg/mL and the MIC90 [11] was 8 µg/mL. The ED50 [12] was < 1 mg/kg, the MIC50 [13] was 0.125 µg/mL and the MIC90 [13] was 0.25 µg/mL. It also gave an MIC [14] of 0.5 µg/mL, an MIC50 [15] of 0.125 µg/mL and an MIC90 [15] of 0.5 µg/mL. The MIC50 [16] was 0.5 µg/mL, the MIC90 [16] was 8 µg/mL and the MIC50 [17] was 0.125 µg/mL. The MIC90 [17] was 0.5 µg/mL, the MIC50 [18] was 0.5 µg/mL and the MIC90 [18] was 2 µg/mL. The ED50 [19] was 6.9 mg/kg, the ED50 [20] was 20.6 mg/kg and the MIC [21] was 0.5 µg/mL. The MIC50 [22] was 0.25 µg/mL, the MIC90 [22] was 2 µg/mL and the fraction unbound at 1 µM [23] was 0.46. The MIC50 [24] was 0.25 µg/mL and the MIC90 [24] was 2 µg/mL.
